Results reported in the EternaBench riboswitch data.

Test system: MS2 coat protein
Assay: apparent Kd, MS2 coat protein; higher = weaker binding; RNA-MaP array; FMN 200 µM where present
In short: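 Stalled E. coli RNA polymerase transcribed each design on Illumina sequencing-chip clusters. The clusters were titrated with SNAP-549-labelled MS2 coat protein, starting at 0.7 or 1.5 nM and doubling up to 3 µM, first without ligand and then with constant ligand, in 100 mM Tris-HCl pH 7.5, 80 mM KCl, 4 mM MgCl2, BSA, DTT, yeast tRNA and Tween-20. Green signal was normalised to red-channel RNA signal and to the control-cluster median Fmax. The apparent Kd is the median of filtered binding-curve fits made for each cluster.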

[1] = designed as: ON switch for flavin mononucleotide, no ligand
[2] = ligand present: flavin mononucleotide, designed as: ON switch for flavin mononucleotide
[3] = ligand present: flavin mononucleotide, designed as: OFF switch for flavin mononucleotide
[4] = designed as: OFF switch for flavin mononucleotide, no ligand

Row | Sequence | apparent Kd [1] | apparent Kd [2] | apparent Kd [3] | apparent Kd [4]
1 | AUGGUUGUCGUAGGAUAUGUAGGAUAUUCCUACAUGAGGAUCACCCAUGUUCGCAUGGAAGAAGGACAGAAGGACGAUGACCAC | 1480 nM | 9.4 nM |  | 
2 | AUGUCUUAGUAGAAGGGACAUCGGCUGGUAAGCAUCAUCUCCUUCUCACAUGAGGAUCACCCAUGUCAGGAUAUACUAAGAUAC |  |  | 38.5 nM | 
3 | AUGUUACAUGAGGAUCACCCAUGUGAGGAUAUGUGUACCGGUAAAAAAGUGAUUGGCCACAGAAGGCAUUUGGA |  |  | 35.7 nM | 33.2 nM
4 | AUGUUACAUGAGGAUCACCCAUGUGAGGAUAUGUGUAUCCCUAAAAAAGUGUGGGACCACAGAAGGUACUUGGA |  |  | 50.4 nM | 51.5 nM
5 | AUGUUGCGAGGAUAUAUUUAAUGGAUGAUAUUUAUUAGGGAACAUGAGGAUCACCCAUGUAGAAGGUGCAUAAC |  |  | 87 nM | 63.7 nM
6 | AUUAAACAUGAGGAUCACCCAUGUCAACAAAGUCGAGGAUAUGGGCAAAUAAAAUAUGAACCAGAAGGCGAAUAAU | 213 nM | 38.2 nM |  | 
7 | AUUAAGCAGCAGGAUAUAAGUAUCUAAAGGUGGUUAGAAGGGCUGACAUGAGGAUCACCCAUGUGCUCUUCGUG |  |  | 21.1 nM | 15.7 nM
8 | AUUAGCUCGUCAGGAUAUACGUCACUGCGUCAGCAGUGUGGUAAGAUCACAUGAGGAUCACCCAUGUAGAAGGGACGAGCUGAU |  |  | 289 nM | 13 nM
9 | AUUAUAUAGAAAGGAUAUAGAUUAUUAUUUUAACAUGAGGAUCACCCAUGUAGCCUUAUGUAUAACUAGAAGGUUCAUUUAUUA |  |  | 94.4 nM | 72.8 nM
10 | AUUAUGCAGCAGGAUAUCGAUCCGCGGUAUGAUCGAGAAGGGCUGACAUGAGGAUCACCCAUGUGCGUCCUAGG |  |  | 147 nM | 39.8 nM
11 | AUUAUUAAUGCAGGAUAUGAUUAACAUGAGGAUCACCCAUGUGGUGUUGUGAGUAAGGAGAGUGAUCAGAAGGGCAUUUUUUUU | 493 nM | 695 nM |  | 
12 | AUUAUUUACAUAGGAUAUUGUUACAUGAGGAUCACCCAUGUUUUCAUGGUAUUAAUAUAUUAUUUCAAGAAGGAUGUUGUUACA | 32.2 nM | 19.6 nM |  | 
13 | AUUAUUUAUAGUUAUUGGUAUUUUACAGAAGGUGAAAGUGUCACAUGAGGAUCACCCAUGUUCUUCAAGGAUAUGUUGUUAUAC | 64.2 nM | 11.6 nM |  | 
14 | AUUAUUUUGUAGAAGGACGACUAUUAAUUUUUCGUAGGAUAUACUAUUUACAUGAGGAUCACCCAUGUUUAAAUGGAACAAUGU |  |  | 10.4 nM | 9.32 nM
15 | AUUCCCAACCAGAAGGACAUGAGGAUCACCCAUGUAGGAUAUGGGUGGGUGACCCGAACUUGGACGACAUCACAAUUCUCACAC | 55.6 nM | 9.49 nM |  | 
16 | AUUGAGUGAGGAUAUCCCGCUGCCGUGCGACCAUGGAGCUGGGAGAAGGCACAUGAGGAUCACCCAUGUGAGUU |  |  | 45 nM | 19.3 nM
17 | AUUGGUUUGCGAGGAUAUGCUAAUAGUAAGUAUGCAGAAGGCGCGUUACAUAGAACCUCUAGUUACAUGAGGAUCACCCAUGUU |  |  | 45.4 nM | 46.2 nM
18 | AUUGUAUGGGAAGGAUAUAGAAUAUUAUUUUAACAUGAGGAUCACCCAUGUAACCUUAUGUGUAGCUAGAAGGUCCGUUUGUUA |  |  | 409 nM | 308 nM
19 | AUUUAUGGCCAGAAGGACAUGAGGAUCACCCAUGUAGGAUAUGGACGAUUUUGCUCGGUGGUUCGUUUAGGAAGCACCGGUGGU | 9.59 nM | 7.02 nM |  | 
20 | AUUUGACACGUAGGAUAUCGCUCUAAUUUAACACGAGAAGGACGUACAUGAGGAUCACCCAUGUUAAAUGGUGUAGUUUAUUUG |  |  | 164 nM | 82.1 nM
21 | AUUUGCCUAGGAUAUACUCGGGCCCGCUCAUACUCCAAUGGACAUGAGGAUCACCCAUGUAGAAGGAGGAACCA |  |  | 20 nM | 16 nM

Row | Sequence | apparent Kd [1] | apparent Kd [2] | apparent Kd [3] | apparent Kd [4]
22 | CAAACGUGAGGAUAUACAUGAGGAUCACCCAUGUGUUCCUCUAAACUGAAGAAGUAAUGUAGAAGGCACGUUUG |  |  | 19.4 nM | 43.1 nM
23 | CAAAGUGGAGGAUAUACAUGAGGAUCACCCAUGUAAGGACAAUAAAUAAGAAGAAGAAGUAGAAGGCCACUCAA |  |  | 41.6 nM | 31.1 nM
24 | CAAAUUAGCGAGAAGGAGCGCCCGUAGGUACAUGAGGAUCACCCAUGUCCUUUGUGCUCUACGCGCUAGGAUAUCGAUAAACAG |  |  | 99.4 nM | 12.8 nM
25 | CAAGGUACCCAAGGAUAUCCUCACAUGAGGAUCACCCAUGUGUCAGCAAAAGGAGAAGGUGGGUGAAGCUGUCUGCACGCCAAG | 53.3 nM | 4.53 nM |  | 
26 | CAAUUGGCACAGAAGGGUGACAUGAGGAUCACCCAUGUAGCGUGGUACUCAGGAGGAACCACGCCACAGGAUAUGUGCCGGCAC | 44.5 nM | 123 nM |  | 
27 | CAAUUUAUGUCAGGAUAUACAAUACAAUGAUUAGUAGAAGGGAUUAAUACAUGAGGAUCACCCAUGUCAUGUGUCAUCGUAACC |  |  | 17.4 nM | 22.3 nM
28 | CAAUUUAUGUCAGGAUAUACAAUACAAUGAUUAGUAGAAGGGAUUAAUACAUGAGGAUCACCCAUGUCAUGUGUCAUCGUGCCC |  |  | 20.7 nM | 24 nM
29 | CACACAUGUGGAGGAUAUGUAGUUAACAUAAGCGCAGAAGGCCACAUGAGGAUCACCCAUGUCCGGCAUUAGCCGAUGUUGAUC |  |  | 397 nM | 108 nM
30 | CACAUGUGAGGAUAUGUACGAGGCCCGGACGGGUCUCGCAGGCAGAAGGCACAUGAGGAUCACCCAUGUGACCG |  |  | 66.7 nM | 23.9 nM
31 | CACCGGCCCUAUAUGUUCUAGACAUGAGGAUCACCCAUGUAUAGAAGGGUCUUCGCGAAACGCAGACAGGAUAUGUACAGGAGU |  |  | 9.13 nM | 6.08 nM
32 | CACCGUUAACUAGGAUAUAGUACAUGAGGAUCACCCAUGUAAUAAAUGAGAAUUUCGGAUGUAUGCUAGAAGGAGUAAAUCGGC |  |  | 64.4 nM | 62.8 nM
33 | CACUCACAUGAGGAUCACCCAUGUCCUAGCAGGUCAGGAUAUAGCUCGGAUGCGUUCAGUCUAGAAGGGACACGUU | 156 nM | 111 nM |  | 
34 | CAGAAGUCAGGAUAUGCAUGGCGGGACUUGCGUCGUGGCGUGCAGAAGGGACAUGAGGAUCACCCAUGUGGAGU |  |  | 251 nM | 173 nM
35 | CAGAAGUCAGGAUAUGCUGCUCGUCACUUGCGUGAUGAGUAGCAGAAGGGACAUGAGGAUCACCCAUGUAAAGU |  |  | 121 nM | 55.6 nM
36 | CAGAGGAUGUAAGGAUAUCGUCAGGAUAACUGACGAGAAGGUACAUGAGGAUCACCCAUGUAUAUGAAAGAUAAUAAACCUCUG |  |  | 18.8 nM | 13.5 nM
37 | CAGAUAAAAGUGUGGUCGUCGACAUGAGGAUCACCCAUGUACGAGGAUAUGUAAUAUACGGUAUAGCAGAAGGCGUAUGGGUGU |  |  | 103 nM | 74.6 nM
38 | CAGAUUUGCUAGAAGGGUGACAUGAGGAUCACCCAUGUGCGGGCAGACCUAUCUUCAUGCCCGCCACAGGAUAUAGCAAUUUGC | 36.6 nM | 17.9 nM |  | 
39 | CAGCAAAGGUAGAAGGCAGUACUGAUACAGUACUGAGGAUAUACAUGAGGAUCACCCAUGUAAAAAAGCUGGAAAUAAAUAAAA |  |  | 10 nM | 7.39 nM
40 | CAGCAAUGUAAGAAGGCUGCUCCGAUUAGGAGCAGAGGAUAUUACAUGAGGAUCACCCAUGUAUAAAAUAAUAGCUGAAAUAAU |  |  | 7.69 nM | 6.37 nM
41 | CAGCAAUGUAAGAAGGUAUUUAUUAUUAUAUUAUAAGGAUAUUACAUGAGGAUCACCCAUGUAUGAACCAAUAGCUGAAUUAUA |  |  | 5.88 nM | 6.1 nM
42 | CAGCGAAAGCUGAAUGUCGGAGCAGAGGAUAUUACAUGAGGAUCACCCAUGUAUGAACCAAAAUGUAAGAAGGCUGCUCCGACA |  |  | 20.4 nM | 844 nM
